Compounds with a hit are over-represented: about 2.1% of the library has one in this group of screens.
NS3 helicase inh – inhibitors of Hepatitis C virus NS3 helicase. NS3 helicase DNA unwinding, Cy5 molecular beacon fluorescence. inhibition, % at 10.9 µM. 290,000 compounds, 0.56% hits;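 active = inhibition above the mean of all tested compounds plus 3 SD, set per campaign, cut at about 35% in these data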;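 note: 0% = DMSO wells and 100% = thioflavine S control wells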
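System: NS3 helicase fragment of HCV / Schedule: 1 h at 25 °C / Control set: DMSO alone as 0% and 110 µM thioflavine S as 100% / Reagent: Cy5/quencher beacon DNA duplex and ATP to start / Technique: Cy5 fluorescence / Replication: singlicate / Evaluation: % inhibition of end-to-start signal ratio versus controls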
UBC9 SUMO inh – SUMOylation inhibition. P63279. HTRF SUMOylation assay, SAE1/SAE2 + UBC9, in vitro. inhibition, % at 35 µM. 290,000 compounds, 0.36% hits. AID 2006; in the data active = inhibition above about 50%, passing the limit was not always enough
Target sequence (P63279 whole entry, looked up): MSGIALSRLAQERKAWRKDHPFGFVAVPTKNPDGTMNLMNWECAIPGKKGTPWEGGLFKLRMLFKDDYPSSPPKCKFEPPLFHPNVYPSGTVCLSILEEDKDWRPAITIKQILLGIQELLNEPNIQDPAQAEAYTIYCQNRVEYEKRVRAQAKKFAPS
VIM-2 inh – inhibitors of Pseudomonas aeruginosa VIM-2 metallo-beta-lactamase; purified VIM-2, nitrocefin hydrolysis, epi-absorbance fluorescence; inhibition, % at 5.6 µM; AID 1527; 290,000 compounds, 0.89% hits;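 active = inhibition above the mean of all tested compounds plus 3 SD, cutoff set per screening run, cut at about 7.5% in these data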;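 note: red hydrolysis product quenches plate fluorescence so inhibitors raise well fluorescence; 0% = enzyme with DMSO and 100% = DMSO without enzyme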
DNA FID counter – displaces DNA intercalator in HCV helicase counter-screen | DNA fluorescent intercalator displacement, fluorescence | inhibition, % at 7.9 µM | 290,000 compounds, 0.17% hits | AID 1845; in the data active = inhibition above about 37%;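 note: 0% = vehicle and 100% = reference compound; higher means more ethidium bromide displaced from hairpin DNA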
IMP-1 inh – inhibitors of Pseudomonas aeruginosa IMP-1 metallo-beta-lactamase. inhibition, % at 5.6 µM. AID 1556. purified IMP-1, nitrocefin hydrolysis, epi-absorbance fluorescence. 290,000 compounds, 0.45% hits;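 active = inhibition above the mean plus 3 SD of all compounds in the same screening run, cut at about 4.5% in these data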;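 note: 0% = IMP-1 with DMSO and 100% = DMSO wells lacking enzyme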
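Test system: recombinant IMP-1 enzyme, purified / Medium: HEPES buffer pH 7.1 with ZnSO4 and Brij 35 / Doses: single dose, 5.6 µM / Times: 25 °C, 15 min preincubation, 25 min reaction / Detection: Epi-absorbance via hydrolysed-nitrocefin quenching of white-plate fluorescence, 480/530 nm, EDTA stop / Evaluation: percent inhibition from optical density relative to buffer-blank wells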
The depositor's hits bear a star; / = not tested or not shown.

SMILES | NS3 helicase inh | UBC9 SUMO inh | VIM-2 inh | DNA FID counter | IMP-1 inh
CC(C)(C)C(=O)C(Oc1cccc2nonc12)n1cncn1 (stereo not given) | 10.5 | -9.5 | -2.3 | -5.3 | 34.9*
O=C(NCc1ccco1)c1ccc(CS(=O)Cc2ccc(Cl)cc2)o1 (stereo not given) | 6.6 | 6.1 | -0.4 | -19.9 | -1.3
CCC(=O)N/C(N)=N/c1nc(C)c2cc(C)c(C)cc2n1 | -12.8 | 12.6 | 10.0* | 6.6 | -1.3
O=C(CC1S/C(=N/N=C/C=C/c2ccccc2)NC1=O)Nc1ccc(Cl)c(Cl)c1 (stereo not given) | 4.6 | 67.9* | -2.4 | -2.0 | -5.1
Cc1c(C)n(CCc2ccccc2)c2ncnc(NN)c12 | -1.2 | 18.6 | 7.8* | -17.2 | 0.6
COc1ccc(NC(=O)CCC(=O)Nc2nnc(C(F)(F)F)s2)c(OC)c1 | 0.4 | 0.9 | -3.3 | -2.8 | 4.9*
CCCn1c(-c2ccncc2)n[nH]c1=S | 5.9 | -3.0 | 3.4 | 6.1 | -0.3
COc1cccc(C(=O)N2CCN(Cc3ccccc3Br)CC2)c1 | 2.4 | -2.3 | 0.6 | -25.8 | 7.4*
O=C(O)c1ccccc1C(=O)N1N=C2/C(=C/c3cccc([N+](=O)[O-])c3)CCCC2C1c1cccc([N+](=O)[O-])c1 (stereo not given) | 28.8 | 22.6 | -0.8 | -21.8 | -0.6
CCN(CC)CCCNC(=O)c1cc(Cl)c(NC(=O)C2=C(C)OCCS2)cc1OC | -9.3 | 3.7 | 10.8* | 4.1 | -2.0
CC(C)Cc1nnc(NC(=O)CCS(=O)(=O)c2ccc(Cl)cc2)s1 | 1.8 | 12.8 | 8.7* | -28.3 | -2.4
COc1ccc(/C=N/Nc2cc(N(C)C)nc(N(C)C)n2)cc1 | -7.2 | 95.4* | -1.7 | -3.3 | -1.0
N#Cc1c(NC(=O)c2ccc(Br)o2)n(-c2ccccc2)c2nc3ccccc3nc12 | 8.5 | 95.1* | -1.5 | -16.8 | -2.0
O=C(CSc1nnnn1-c1ccc(F)cc1)Nc1nc2ccccc2s1 | 2.4 | 5.9 | -2.2 | 0.7 | 4.7*
CS(=O)(=O)N(CC(=O)Nc1cc(Cl)ccc1Cl)c1ccccc1 | 11.5 | 1.2 | -0.6 | -4.3 | 4.6*
COc1cc2cc(CN(CCCN3CCOCC3)C(=O)Nc3ccc(F)cc3)c(=O)[nH]c2cc1OC | -11.1 | 2.9 | 8.8* | 19.5 | 0.3
Cc1nc2ccccn2c1C(=O)NCc1ccc2c(c1)OCO2 | -10.2 | 10.4 | -0.4 | 8.2 | -2.1
Cc1ccc2[nH]c(C(=O)O)c(-c3ccccc3)c2c1 | 20.7 | 14.1 | 9.9* | -14.1 | 3.3
O=C(CN(CCc1ccccc1)Cc1ccccc1)Oc1ccccc1P(=O)(O)O | 22.2 | 5.4 | 11.0* | -28.4 | 0.0
COc1cc(NCc2ccccc2O)c2ncccc2c1 | -1.3 | 7.1 | -1.4 | -7.0 | -1.4
O=c1cc(-c2ccco2)oc2c1ccc1ccccc12 | 4.8 | 14.5 | 0.5 | -4.1 | -1.9
O=C(COc1ccc(F)cc1)N(Cc1ccc(Cl)cc1)C1CCS(=O)(=O)C1 (stereo not given) | 1.6 | 5.9 | -2.3 | -43.0 | -3.9
CN(C)C(=O)c1ccccc1NC(=O)Cc1cccc2ccccc12 | -2.1 | 11.2 | -0.7 | -4.1 | -0.4
CCOC(=O)c1c(C)oc2c1cc(NS(=O)(=O)c1ccc(C(=O)O)cc1)c1ccccc12 | -22.4 | 17.8 | 0.3 | -9.8 | 9.7*
O=C(/C=C/c1ccc(-c2ccccc2[N+](=O)[O-])o1)c1ccc(Br)cc1 | 26.1 | 13.4 | -5.2 | -4.3 | 0.2
SMILES | NS3 helicase inh | UBC9 SUMO inh | VIM-2 inh | DNA FID counter | IMP-1 inh
CCCN(CCC)CCNC(=O)c1cc2c(=O)n(C)c3ccccc3c2n1C | 1.1 | 9.8 | 22.3* | 10.9 | -4.4
Cc1cc(C)c(S(=O)(=O)N2CCOC2CNC(=O)C(=O)NCCN2CCOCC2)c(C)c1 (stereo not given) | -6.5 | 1.8 | -1.3 | -9.1 | -1.8
COc1ccc(/C=C/c2nnc(NC(=O)CSc3ccc(C)cc3)s2)cc1 | 9.3 | 50.1* | -3.2 | -4.1 | -2.9
C=CCOc1ccc(CNn2c(C)n[nH]c2=S)cc1OC | -0.2 | -0.9 | -1.3 | -10.5 | -0.5
Cc1cccc2c(N=Nc3ccc(S(=O)(=O)Nc4ccc(Cl)cc4)cc3[N+](=O)[O-])c(O)[nH]c12 | 14.6 | 68.5* | -4.4 | 0.2 | -3.5
Cn1c(C(=O)NCCN2CCN(c3ccccc3F)CC2)cc2c(=O)n(C)c3ccccc3c21 | -29.3 | 2.4 | 8.8* | 0.6 | -0.5
CN1CCN(S(=O)(=O)c2ccc(NC(=S)NC(=O)c3ccc(Cl)cc3)cc2)CC1 | -71.1 | -7.0 | 27.4* | 7.6 | -2.4
CNc1ccccc(C(=O)/C=C/c2ccccc2OC)c1=O | 34.0 | 11.5 | -1.5 | -22.6 | 2.2
O=C1CSC2(CCCCC2)N1CCO | -1.4 | 20.1 | -0.3 | -2.6 | 5.6*

Screening data: PubChem BioAssay, several laboratories
